In ChEMBL document CHEMBL1127638, “Dibasic (amidinoaryl)propanoic acid derivatives as novel blood coagulation factor Xa inhibitors” (J Med Chem, 1994):

Tests used:
Coagulation factor X = Coagulation factor X (Homo sapiens, UniProt P00742); test: In vitro evaluation for the concentration needed for inhibiting factor Xa by 50%
[1] = In vitro evaluation for the concentration needed to double the Plasma recalcification clotting time; type: functional, Homo sapiens
How it was run: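 Human plasma incubated with saline or inhibitor in saline for 2 min at 37 °C. Clotting started with 20 mM CaCl2 solution. Result given as the concentration that doubles plasma clotting time (CT2).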

Prothrombin = Prothrombin (Homo sapiens, UniProt P00734); test: In vitro evaluation for the concentration needed for inhibiting thrombin by 50%
Rattus norvegicus [2] = test: Ex vivo anticoagulant activity was measured by calculating the Activated partial thromboplastin time at 0.5 hr by dose of 300 mg/kg on oral administration in male Wistar rat; type: functional
How it was run: (§1)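 Male Wistar rats (200-250 g), fasted overnight, given compound dissolved in water by stomach tube. Anesthetized with sodium thiopental (100 mg/kg, ip) 15 min after dosing. Jugular vein blood taken into trisodium citrate at several time points and centrifuged to platelet-poor plasma. APTT read after mixing plasma with saline and Platerin Plus activator, clotting started with 20 mM CaCl2. Reported as test/control ratio, mean ± SE, n = 4-5.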

Rattus norvegicus [3] = test: Ex vivo anticoagulant activity was measured by calculating the Activated partial thromboplastin time at 1 hr by dose of 300 mg/kg on oral administration in male Wistar rat; type: functional; how it was run: as §1
Rattus norvegicus [4] = test: Ex vivo anticoagulant activity was measured by calculating the Activated partial thromboplastin time at 2 hr by dose of 300 mg/kg on oral administration in male Wistar rat; type: functional; how it was run: as §1
Rattus norvegicus [5] = test: Ex vivo anticoagulant activity was measured by calculating the Activated partial thromboplastin time at 4 hr by dose of 300 mg/kg on oral administration in male Wistar rat; type: functional; how it was run: as §1
Rattus norvegicus [6] = test: Ex vivo anticoagulant activity was measured by calculating the Activated partial thromboplastin time (test/control) at 1 hr by dose of 100 mg/kg on oral administration in male Wistar rat; type: functional; how it was run: as §1
Rattus norvegicus [7] = test: Ex vivo anticoagulant activity was measured by calculating the Activated partial thromboplastin time (test/control) at 2 hr by dose of 100 mg/kg on oral administration in male Wistar rat; type: functional; how it was run: as §1
Rattus norvegicus [8] = test: Ex vivo anticoagulant activity was measured by calculating the Activated partial thromboplastin time (test/control) at 4 hr by dose of 100 mg/kg on oral administration in male Wistar rat; type: functional; how it was run: as §1
Rattus norvegicus [9] = test: Ex vivo anticoagulant activity was measured by calculating the Activated partial thromboplastin time (test/control) at 0.5 h by dose of 100 mg/kg on oral administration in male Wistar rat; type: functional; how it was run: as §1

Coagulation factor X, sequence (P00742 41-179 limits assumed): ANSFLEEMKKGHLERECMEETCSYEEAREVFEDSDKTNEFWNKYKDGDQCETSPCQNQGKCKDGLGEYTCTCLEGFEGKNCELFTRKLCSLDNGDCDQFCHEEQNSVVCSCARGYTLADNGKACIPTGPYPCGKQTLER
Coagulation factor X, sequence (P00742 235-488 limits assumed): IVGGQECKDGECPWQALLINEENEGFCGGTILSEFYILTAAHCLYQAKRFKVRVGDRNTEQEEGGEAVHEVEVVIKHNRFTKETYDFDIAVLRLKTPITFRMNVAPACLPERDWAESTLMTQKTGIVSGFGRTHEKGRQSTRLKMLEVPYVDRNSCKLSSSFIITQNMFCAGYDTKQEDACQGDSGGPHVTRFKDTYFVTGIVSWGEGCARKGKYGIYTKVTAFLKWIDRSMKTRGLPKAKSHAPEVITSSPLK

SMILES	IC50 (Coagulation factor X) [nM]	CT2 [1] [µM]	IC50 (Prothrombin) [µM]	further results
N=C(N)c1ccc2ccc(CC(C(=O)O)c3ccc(O[C@H]4CCNC4)cc3)cc2c1 (some centres not stated)	200	3.2	> 1600	
CCOC(=O)C(Cc1cc2ccc(C(=N)N)cc2o1)c1ccc(O[C@H]2CCNC2)cc1 (some centres not stated)	1700	8.3	36	
CC(=N)N1CC[C@H](Oc2ccc([C@@H](Cc3ccc4ccc(C(=N)N)cc4c3)C(=O)O)cc2)C1		6		
CC(=N)N1CC[C@H](Oc2ccc(CCc3cc4cc(C(=N)N)ccc4o3)cc2)C1	640	1.2	4	
CC(=N)N1CC[C@H](Oc2ccc(C(Cc3ccc4cc(C(=N)N)ccc4c3)C(=O)O)cc2)C1 (some centres not stated)		4.4		
N=C(N)c1ccc2oc(CCc3ccc(O[C@H]4CCNC4)cc3)cc2c1	940	7.5	100	
CC(=N)N1CC[C@H](Oc2ccc(C(Cc3ccc4ccc(C(=N)N)cc4c3)C(=O)O)cc2)C1 (some centres not stated)		1.3		
N=C(N)c1ccc2cc(CC(C(=O)O)c3ccc(O[C@H]4CCNC4)cc3)oc2c1 (some centres not stated)	1700	16	> 1000	
CC(=N)N1CC[C@H](Oc2ccc(C(Cc3cc4ccc(C(=N)N)cc4o3)C(=O)O)cc2)C1 (some centres not stated)	840	5.6	> 400	
CCOC(=O)C(Cc1ccc2ccc(C(=N)N)cc2c1)c1ccc(O[C@H]2CCNC2)cc1 (some centres not stated)	310	3.2	> 600	
CC(=N)N1CC[C@H](Oc2ccc(C(Cc3cc4cc(C(=N)N)ccc4o3)C(=O)O)cc2)C1 (some centres not stated)	500	6	15	
CCOC(=O)C(Cc1ccc2cc(C(=N)N)ccc2c1)c1ccc(O[C@H]2CCNC2)cc1 (some centres not stated)	4200	12.4	38	
CCOC(=O)C(Cc1ccc(O[C@H]2CCNC2)cc1)c1cc2cc(C(=N)N)ccc2o1 (some centres not stated)	52000	31	20	Tested/Control (Rattus norvegicus [2]): 0.98; Tested/Control (Rattus norvegicus [3]): 1.3; Tested/Control (Rattus norvegicus [4]): 1.11; Tested/Control (Rattus norvegicus [5]): 1.05
N=C(N)c1ccc2cc(CC(C(=O)O)c3ccc(O[C@H]4CCNC4)cc3)ccc2c1 (some centres not stated)	4100	22	> 100	
N=C(N)c1ccc2oc(CCc3cc4cc(C(=N)N)ccc4o3)cc2c1	100	1.6	5	
N=C(N)c1ccc2oc(CC(C(=O)O)c3ccc(O[C@H]4CCNC4)cc3)cc2c1 (some centres not stated)		14	230	Tested/Control (Rattus norvegicus [2]): 1.28; Tested/Control (Rattus norvegicus [3]): 1.4; Tested/Control (Rattus norvegicus [4]): 1.25; Tested/Control (Rattus norvegicus [5]): 1.2
N=C(N)c1ccc2oc(C(Cc3ccc(O[C@H]4CCNC4)cc3)C(=O)O)cc2c1 (some centres not stated)	45000	14	9	Tested/Control (Rattus norvegicus [3]): 1.33; Tested/Control (Rattus norvegicus [4]): 1.15; Tested/Control (Rattus norvegicus [5]): 1.16
CCOC(=O)C(Cc1cc2cc(C(=N)N)ccc2o1)c1ccc(O[C@H]2CCNC2)cc1 (some centres not stated)	1000	20	21	Tested/Control (Rattus norvegicus [2]): 1.17; Tested/Control (Rattus norvegicus [3]): 1.17; Tested/Control (Rattus norvegicus [4]): 1.19; Tested/Control (Rattus norvegicus [5]): 1.21
CC(=N)N1CC[C@H](Oc2ccc([C@H](Cc3ccc4ccc(C(=N)N)cc4c3)C(=O)O)cc2)C1 [DX-9065A]		0.5		Tested/Control (Rattus norvegicus [6]): 1.51; Tested/Control (Rattus norvegicus [7]): 1.48; Tested/Control (Rattus norvegicus [8]): 1.28; Tested/Control (Rattus norvegicus [9]): 1.63
